# In the library only some 1% were active in any assay of this set; here they are far more common.
# PKD1 inh = inhibitors of human PKD1 kinase, biochemical, fluorescence polarization; Serine/threonine-protein kinase D1 (Homo sapiens), Q15139; PKD1 kinase fluorescence polarization assay; inhibition, % (concentration not given with the values); hit rate 0.056% among 200,000; AID 797, 2007; in the data active = inhibition above about 50%
# ABCB1 inh = ABCB1 efflux pump inhibitors, primary screen, cell-based, multiplex, flow cytometry, ABCG2 counter-screen. CCRF-Adr cells, JC-1 efflux. AID 1326, 2008. hit rate 0.067% among 190,000. ATP-dependent translocase ABCB1 (Homo sapiens), P08183. inhibition, % at 6.6 µM; in the data active = inhibition above about 40%;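 also: higher value means more JC-1 retained so stronger ABCB1 efflux block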
# MT stabilize HCS = microtubule stabilizers in HeLa cells, primary screen, imaging, high-content imaging | HeLa tubulin immunostaining HCS, 24 h; share of cells brighter than vehicle mean+2SD | % tubulin-high responders, % at 10 µM | hit rate 0.83% among 200,000 | AID 2205, 2009;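 active = plate Z-score above 3 for both tubulin-high and condensed-nucleus cell shares, with cell loss under 80%, at 10 µM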;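 also: anti alpha tubulin signal scored within the nucleus-defined area of each cell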
# bCat nuc transl = modulators of beta-catenin nuclear translocation, primary screen, imaging, HeLa cells, immunofluorescence, high-content; nuclear translocation activity, % at 5 µM; hit rate 0.3% among 190,000;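 active = nuclear translocation activity above 50% at 5 µM, with a well cell count of 50 or more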;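 also: per-cell ratio of nuclear to cytoplasmic median beta-catenin stain intensity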
#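 System: HeLa cells, endogenous beta-catenin; compound dosing: 5 µM primary single dose, 0.1% DMSO, 0.02–20 µM confirmation series; incubation: 24 h compound exposure at 37°C, 5% CO2; signal: beta-catenin immunofluorescence imaging with DAPI; evaluation: % activation, nuclear-to-cytoplasmic median beta-catenin signal ratio per cell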
# ABCG2 inh = ABCG2 efflux pump inhibitors, primary screen, multiplex with ABCB1, IgMXP3 cells, flow cytometry; Broad substrate specificity ATP-binding cassette transporter ABCG2 (Homo sapiens), Q9UNQ0; JC-1 efflux; inhibition, % at 6.6 µM; hit rate 0.1% among 190,000;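 active = inhibition above 80%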
# Target sequence (Q9UNQ0 whole entry, looked up): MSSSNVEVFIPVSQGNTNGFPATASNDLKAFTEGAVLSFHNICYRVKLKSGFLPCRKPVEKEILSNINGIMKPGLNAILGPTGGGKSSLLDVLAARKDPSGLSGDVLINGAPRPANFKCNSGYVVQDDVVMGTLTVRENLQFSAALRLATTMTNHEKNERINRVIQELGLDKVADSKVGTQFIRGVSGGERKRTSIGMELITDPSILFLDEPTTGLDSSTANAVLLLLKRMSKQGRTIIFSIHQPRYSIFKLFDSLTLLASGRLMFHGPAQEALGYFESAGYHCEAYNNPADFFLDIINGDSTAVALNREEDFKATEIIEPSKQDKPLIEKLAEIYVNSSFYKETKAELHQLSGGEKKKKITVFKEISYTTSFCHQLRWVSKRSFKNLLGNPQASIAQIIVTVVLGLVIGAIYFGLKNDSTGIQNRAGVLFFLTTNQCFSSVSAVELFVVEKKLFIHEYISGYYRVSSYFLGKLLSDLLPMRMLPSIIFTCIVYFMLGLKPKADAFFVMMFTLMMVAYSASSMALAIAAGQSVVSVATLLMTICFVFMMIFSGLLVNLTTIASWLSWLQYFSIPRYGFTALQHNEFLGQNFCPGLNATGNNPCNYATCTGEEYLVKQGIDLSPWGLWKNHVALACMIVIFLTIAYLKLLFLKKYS
#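 Test system: IgMXP3 cells (ABCG2) mixed with DDAO far-red-labelled CCRF-Adr cells (ABCB1). Reagent: JC-1 transporter substrate. Compound dosing: single test compound dose, 6.6 µM final. Times: 10 min compound exposure, 25 °C. Detection: flow cytometry of retained JC-1 fluorescence. Read-out basis: efflux inhibition in percent versus controls. Controls: nicardipine and DMSO wells.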
# PKD FP artifact = fluorescence polarization interference in PKD1 assay, artefact control for PKD1 inhibitor project, biochemical, 140K library. shares compounds with PKD1 inh. PKD1 FP assay interference counter-screen. inhibition, % at 10 µM. 85 tested, under 10 active. AID 1315, 2008; call rule not given here
# A number is an active result; 0 = inactive; - = not tested or not shown.
SMILES,PKD1 inh,ABCB1 inh,MT stabilize HCS,bCat nuc transl,ABCG2 inh,PKD FP artifact
CCC(=O)Nc1c2c(nn1-c1ccccc1C)CSC2,81,0,0,0,0,0
Clc1ccc(Nc2ccc(-n3ccnc3)nn2)cc1Cl,52,0,0,0,0,0
O=C(c1cc(-c2ccncc2)nc2ccccc12)N1CCN(c2ccccn2)CC1,0,0,0,0,0,-
CCn1c(CSc2ncccn2)nnc1SCC(=O)N1CCc2ccccc21,99,0,0,0,0,0
C=CCSc1nc2sc(-c3ccccc3)cc2c(=O)n1N,0,0,0,0,0,-
CCn1c(-c2ccccc2)csc1=Nc1ccc(O)cc1,0,0,0,0,0,-
Nc1nc2ccccc2n1/N=C/c1ccc(-c2ccccc2)o1,0,0,0,0,0,-
O=[N+]([O-])c1ccc(NCCCNS(=O)(=O)c2ccccc2)c(Cl)c1,0,0,0,0,0,-
Cc1cccc(N2C(=O)CC(N3CCN(c4ccccc4)CC3)C2=O)c1 (configuration not stated),0,-,0,0,-,-
Nc1c(C(O)(C(F)(F)F)C(F)(F)F)cc(C(O)(C(F)(F)F)C(F)(F)F)c2ccccc12,0,0,0,-,0,-
Nc1nc2ccccc2n1/N=C/c1cccnc1,69,0,0,-,0,0
O=C(CN1CCCC1)Nc1c2c(nc3ccccc13)N(Cc1ccccc1)CC2,100,0,0,0,0,0
O=C(CN1C(=O)C(=O)N(Cc2ccccc2)C1=O)Nc1ccc(F)c(Cl)c1,0,0,0,0,0,-
Nc1nc2ccccc2n1/N=C/c1ccc([N+](=O)[O-])s1,52,0,0,0,0,0
COC(=O)c1ccccc1OCC(=O)NC1CCCCC1,85,0,0,-,0,0
C/C(=N\NC(=O)c1[nH]c2c([N+](=O)[O-])cc(C)cc2c1-c1ccccc1)c1cccnc1,0,0,0,0,0,-
NC(=O)Cn1nc([N+](=O)[O-])nc1Oc1ccccc1F,0,0,0,0,0,-
CN1CCN(c2ccccc2NC(=O)c2ccc(Br)o2)CC1,0,0,0,0,0,-
Nc1nnc(SCCCC(=O)c2ccc(F)cc2)s1,65,0,0,0,0,0
O=C(NNc1cc(N2CCOCC2)nc(N2CCOCC2)n1)c1ccc(Cl)cc1Cl,0,0,0,0,0,-
CN(C)CCOc1ccc2c(c1)Sc1ccccc1CC2=O,59,0,0,-,0,0
O=C(CN1CCN(c2ncccn2)CC1)N1CCCc2c1c(=O)oc1ccc(O)cc21,0,0,0,0,0,-
O=C1CC(N2CCN(c3ccccc3Cl)CC2)C(=O)N1c1ccc(F)cc1 (configuration not stated),51,0,0,0,0,0
CS(=O)(=O)N1CCN(c2ccccc2NC(=O)c2ccc(Br)o2)CC1,96,0,0,0,0,0
Cc1cc2oc(=O)cc(Cn3ncc(Cl)c(Cl)c3=O)c2cc1Cl,0,0,0,0,0,-
SMILES,PKD1 inh,ABCB1 inh,MT stabilize HCS,bCat nuc transl,ABCG2 inh,PKD FP artifact
O=C1CC(N2CCN(c3ccccc3F)CC2)C(=O)N1c1ccc(F)cc1 (configuration not stated),0,-,0,-,-,-
Cc1c(N/N=C(\C#N)C(=O)c2ccccc2)c(=O)n(-c2ccccc2)n1C,55,0,0,0,0,0
Cc1cc(-c2nnc3n2CCCCC3)c(C)n1-c1ccccc1,0,0,0,0,0,-
COc1cccc(C2=CC(c3ccc(OC)c(OC)c3OC)n3nnnc3N2)c1 (configuration not stated),0,0,0,0,0,-
Nc1nc2ccc([N+](=O)[O-])c(N)c2s1,97,0,0,-,0,0
c1ccc(-c2n[nH]c3ccccc23)cc1,90,0,0,-,0,0
O=C1NCCCc2c1oc1ccc(O)cc21,100,0,0,0,0,0
Clc1cncc(Cl)c1N/N=C/c1ccncc1,91,0,0,0,0,0
O=C1CC(N2CCN(c3ccccc3Cl)CC2)C(=O)N1c1cccc(F)c1 (configuration not stated),109,0,0,0,0,0
NC(N)=NC(=O)c1nc(Cl)c(N)nc1N,80,0,0,0,0,0
O=C(N/N=C/c1coc2ccccc2c1=O)c1cn(-c2ccccc2)nc1-c1ccc(F)cc1,0,0,0,0,0,-
Cc1ccc(C(=O)C2=C(O)C(=O)N(c3ncccn3)C2c2cccc(Cl)c2)o1 (configuration not stated),-,-,-,0,-,-
O=C(NC12CC3CC(CC(C3)C1)C2)N(Cc1ccccc1)Cc1ccncc1,0,0,0,0,0,-
Cc1ccc(C(=O)NNC2=Nc3cccc4cccc2c34)cc1,54,0,0,0,0,0
O=C(c1cc(-c2ccccc2)nc2ccccc12)N1CCN(c2ccccn2)CC1,93,0,0,-,0,0
O=c1[nH]nc(-c2ccccc2)c2ccccc12,-,-,-,0,-,-
C=CCOc1cccc(C2C(C(=O)c3ccc(C)o3)=C(O)C(=O)N2c2nccs2)c1 (configuration not stated),76,0,0,0,0,54
COc1cc(C2=NOC(C(=O)NCc3ccco3)C2)cc(OC)c1OC (configuration not stated),112,0,23,60,0,0
O=C(NCc1ccco1)C1CC(c2ccc(Cl)c(Cl)c2)=NO1 (configuration not stated),0,0,0,0,0,-
Cn1c(CSc2ncccn2)nnc1SCC(=O)N1CCCc2ccccc21,0,0,0,0,0,-
CCCc1c(C)[nH]c2ccc(C(=O)O)cc2c1=S,-,-,-,0,-,-
CCc1ccccc1OCC(=O)NC1CCCC1,0,0,0,0,0,-
